In brackets after ≈: the same amount, converted by molar mass.
Legend:
Type in all cases: functional
Staphylococcus aureus [1] = assay: Antibacterial activity against methicillin-resistant Staphylococcus aureus clinical isolate 2
How it was run: (§1)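 Broth microdilution MIC against clinical S. aureus isolates (incl. MRSA), run per NCCLS guidelines in 96-well plates. Test sample dissolved in sterile water to a 200 µg mL-1 working concentration, then doubling dilutions in Mueller-Hinton broth. Incubated at 37 °C, growth read visually plus resazurin indicator. MIC reported in µg/mL.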

Staphylococcus aureus [2] = assay: Antibacterial activity against methicillin-resistant Staphylococcus aureus clinical isolate 1; how it was run: as §1
Staphylococcus aureus [3] = assay: Antibacterial activity against methicillin-sensitive Staphylococcus aureus NCTC 6571
How it was run: (§2)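 Broth microdilution in Mueller-Hinton broth. Samples were dissolved in sterile water to 200 µg mL-1 as the working solution and doubling dilutions were made across rows. Plates were incubated at 37 °C and inspected visually, with resazurin added as growth indicator. MIC reported in µg mL-1.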

Staphylococcus aureus [4] = assay: Antibacterial activity against methicillin-resistant Staphylococcus aureus clinical isolate 5; how it was run: as §1
Staphylococcus aureus [5] = assay: Antibacterial activity against methicillin-resistant Staphylococcus aureus clinical isolate 3; how it was run: as §1
Candida albicans = assay: Antifungal activity against Candida albicans NCPF 3179; conditions: Candida albicans; read-out: MIC
How it was run: (§3)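 Antifungal microdilution in Sabouraud broth. Test sample at 200 µg mL-1 working solution in sterile water was serially doubled down successive rows. Incubation was at 25 °C, followed by visual growth check and addition of resazurin indicator. Read-out is MIC in µg mL-1.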

Enterococcus faecalis = assay: Antibacterial activity against Streptococcus faecalis NCTC 775; how it was run: as §2
[6] = system: Mycolicibacterium fortuitum; assay: Antibacterial activity against Mycobacterium fortuitum NCTC 10394; how it was run: as §2
Staphylococcus aureus [7] = assay: Antibacterial activity against methicillin-resistant Staphylococcus aureus clinical isolate 4; how it was run: as §1
Aspergillus niger = assay: Antifungal activity against Aspergillus niger IMI 149007; how it was run: as §3
[8] = Staphylococcus aureus, NCTC 6571, read-out: MIC
[9] = Enterococcus faecalis, NCTC 775, read-out: MIC

SMILES	MIC (Staphylococcus aureus [1]) [µg/mL]	MIC (Staphylococcus aureus [2]) [µg/mL]	MIC (Staphylococcus aureus [3]; [8]) [µg/mL]	MIC (Staphylococcus aureus [4]) [µg/mL]	MIC (Staphylococcus aureus [5]) [µg/mL]	MIC (Candida albicans) [µg/mL]	MIC (Enterococcus faecalis; [9]) [µg/mL]	MIC [6] [µg/mL]	MIC (Staphylococcus aureus [7]) [µg/mL]	MIC (Aspergillus niger) [µg/mL]	MIC (Staphylococcus aureus [3]) [µg/mL]	MIC (Enterococcus faecalis) [µg/mL]
Cn1cc(NC(=O)c2cc(NC(=O)c3ccc(/C=C/c4ccncc4)cc3)cn2C)cc1C(=O)NCCN1CCOCC1	2 (≈ 3.44 µM)	0.5 (≈ 0.86 µM)	2 (≈ 3.44 µM)	0.5 (≈ 0.86 µM)	1 (≈ 1.72 µM)	50 (≈ 86 µM)	25 (≈ 43 µM)	> 50	1 (≈ 1.72 µM)	> 50		
CC(C)CCc1sc(NC(=O)c2cc3ccccc3cn2)nc1C(=O)Nc1cc(C(=O)NCCCN(C)C)n(C)c1	32 (≈ 55.6 µM)	32 (≈ 55.6 µM)	> 50	32 (≈ 55.6 µM)	32 (≈ 55.6 µM)	> 50	> 50	> 50	32 (≈ 55.6 µM)	> 50		
CC(C)CCn1cc(NC(=O)c2cc(NC(=O)c3ccc4c(c3)OCO4)cn2C)cc1C(=O)Nc1cc(C(=O)NCCCN(C)C)n(C)c1	16 (≈ 23.8 µM)	8 (≈ 11.9 µM)	50 (≈ 74.3 µM)	16 (≈ 23.8 µM)	16 (≈ 23.8 µM)	> 50	> 50	> 50	16 (≈ 23.8 µM)	> 50		
CC(=N)Nc1cc(C(=O)Nc2cc(C(=O)Nc3cc(C(=O)NCCCN4CCOCC4)n(C)c3)n(C)c2)n(C)c1	> 64	> 64	> 50	> 64	> 64	> 50	> 50	> 50	> 64	> 50		
Cn1cc(NC(=O)c2cc(NC(=O)c3cc(/C=C/c4ccc5ccccc5n4)cn3C)cn2C)cc1C(=O)NCCN1CCOCC1	64 (≈ 101 µM)	4 (≈ 6.3 µM)	13 (≈ 20.5 µM)	16 (≈ 25.2 µM)	64 (≈ 101 µM)	> 50	13 (≈ 20.5 µM)	> 50	32 (≈ 50.4 µM)	> 50		
Cn1cccc1/C=C/c1ccc(C(=O)Nc2cc(C(=O)Nc3cc(C(=O)NCCN4CCOCC4)n(C)c3)n(C)c2)cc1	16 (≈ 27.4 µM)	4 (≈ 6.85 µM)	3 (≈ 5.14 µM)	16 (≈ 27.4 µM)	16 (≈ 27.4 µM)	> 50	13 (≈ 22.3 µM)	> 50	16 (≈ 27.4 µM)	> 50		
CSc1ccc(/C=C/c2ccc3cc(C(=O)Nc4cc(C(=O)Nc5cc(C(=O)NCCN6CCOCC6)n(C)c5)n(C)c4)ccc3n2)cc1	> 64	4 (≈ 5.9 µM)	> 50	> 64	> 64	> 50	> 50	> 50	> 64	> 50		
CN(C)CCCNC(=O)c1cc(NC(=O)c2cc(NC(=O)c3ccc(/C=C/c4ccncc4)cc3)cn2C)cn1C	32 (≈ 57.8 µM)	16 (≈ 28.9 µM)	50 (≈ 90.3 µM)	> 64	64 (≈ 116 µM)	> 50	25 (≈ 45.2 µM)	> 50	> 64	> 50		
CSc1ccc(/C=C/c2ccc(C(=O)Nc3cc(C(=O)Nc4cc(C(=O)NCCN5CCOCC5)n(C)c4)n(C)c3)cn2)cc1	4 (≈ 6.37 µM)	0.5 (≈ 0.796 µM)	6 (≈ 9.56 µM)	0.5 (≈ 0.796 µM)	2 (≈ 3.19 µM)	> 50	> 50	> 50	1 (≈ 1.59 µM)	> 50		
CN(C)CCCNC(=O)c1cc(NC(=O)c2cc(NC(=O)c3cc(NC(=N)c4ccc5ccccc5n4)cn3C)cn2C)cn1C	> 64	> 64	> 50	> 64	> 64	50 (≈ 80.3 µM)	50 (≈ 80.3 µM)	> 50	> 64	50 (≈ 80.3 µM)		
COc1cccc(C(=N)Nc2cc(C(=O)Nc3cc(C(=O)Nc4cc(C(=O)NCCc5ccccn5)n(C)c4)n(C)c3)n(C)c2)c1	> 64	> 64	50 (≈ 80.4 µM)	> 64	> 64	> 50	> 50	> 50	> 64	> 50		
COc1cccc(C(=N)Nc2cc(C(=O)Nc3cc(C(=O)Nc4nc(C(=O)NCCN5CCOCC5)c(C(C)C)s4)n(C)c3)n(C)c2)c1	64 (≈ 94.7 µM)	16 (≈ 23.7 µM)	> 50	32 (≈ 47.4 µM)	32 (≈ 47.4 µM)	> 50	> 50	> 50	32 (≈ 47.4 µM)	> 50		
COc1cccc(C(=N)Nc2cc(C(=O)Nc3cc(C(=O)Nc4cc(C(=O)NCCCN5CCOCC5)n(C)c4)n(C)c3)n(C)c2)c1	> 64	> 64	> 50	> 64	> 64	> 50	> 50	> 50	> 64	> 50		
COc1cccc(C(=O)Nc2cc(C(=O)Nc3cc(C(=O)Nc4nc(C(=O)NCCCN(C)C)c(C(C)C)s4)n(C)c3)n(C)c2)c1	32 (≈ 49.3 µM)	16 (≈ 24.7 µM)	25 (≈ 38.5 µM)	32 (≈ 49.3 µM)	32 (≈ 49.3 µM)	> 50	25 (≈ 38.5 µM)	> 50	32 (≈ 49.3 µM)	> 50		
Cn1cc(NC(=O)c2cc(NC(=O)c3csc(/C=C/c4ccc5ccccc5n4)n3)cn2C)cc1C(=O)NCCN1CCOCC1	8 (≈ 12.5 µM)	8 (≈ 12.5 µM)	3 (≈ 4.7 µM)	8 (≈ 12.5 µM)	8 (≈ 12.5 µM)	> 50	25 (≈ 39.1 µM)	> 50	8 (≈ 12.5 µM)	> 50		
COc1cccc(/C=C/c2ccc(C(=O)Nc3cc(C(=O)Nc4cc(C(=O)NCCN5CCOCC5)n(C)c4)n(C)c3)cc2)c1	4 (≈ 6.55 µM)	2 (≈ 3.27 µM)	6 (≈ 9.82 µM)	4 (≈ 6.55 µM)	4 (≈ 6.55 µM)	> 50	50 (≈ 81.9 µM)	> 50	4 (≈ 6.55 µM)	> 50		
CC(C)c1sc(NC(=O)c2cc(NC(=O)c3cc(NC(=O)c4cccc(Cl)c4)cn3C)cn2C)nc1C(=O)NCCCN(C)C	11 (≈ 16.8 µM)	11 (≈ 16.8 µM)	13 (≈ 19.9 µM)	2 (≈ 3.06 µM)	11 (≈ 16.8 µM)	> 50	6 (≈ 9.19 µM)	> 50	0.5 (≈ 0.765 µM)	> 50		
CC(C)CCn1cc(NC(=O)c2cc(NC(=O)c3cccc(Cl)c3)cn2C)cc1C(=O)Nc1cc(C(=O)NCCCN(C)C)n(C)c1	16 (≈ 24.1 µM)	16 (≈ 24.1 µM)	13 (≈ 19.6 µM)	16 (≈ 24.1 µM)	16 (≈ 24.1 µM)	> 50	6 (≈ 9.05 µM)	> 50	16 (≈ 24.1 µM)	> 50		
Cn1cc(NC(=O)c2cc(NC(=O)c3ccc(/C=C/c4nc5ccccc5o4)cc3)cn2C)cc1C(=O)NCCN1CCOCC1 (stereo in doubt; 79)	16 (≈ 25.7 µM)	1 (≈ 1.61 µM)		1 (≈ 1.61 µM)	1 (≈ 1.61 µM)	> 50		> 50	1 (≈ 1.61 µM)	> 50	13 (≈ 20.9 µM)	25 (≈ 40.2 µM)
Cn1cc(NC(=O)c2cc(NC(=O)c3ccc(/C=C/c4cccnc4)cc3)cn2C)cc1C(=O)NCCN1CCOCC1	8 (≈ 13.8 µM)	2 (≈ 3.44 µM)	35 (≈ 60.2 µM)	1 (≈ 1.72 µM)	4 (≈ 6.88 µM)	> 50	35 (≈ 60.2 µM)	> 50	8 (≈ 13.8 µM)	> 50		

Reference: ChEMBL document CHEMBL1138269, “Antimicrobial lexitropsins containing amide, amidine, and alkene linking groups” (J Med Chem, 2007)
